Assay results published in ChEMBL document CHEMBL1122405, “Structure--activity relationships for and potentiation of the antimitogenic activity of 2-5A core derived from 2-5A, a mediator of interferon action” (J Med Chem, 1983).

How the values were obtained:
Format in all cases: functional
Nucleic Acid [1] = experiment: Percent inhibition of DNA synthesis ([Me-3H] thymidine incorporation) at 50 uM concentration
Outline: (§1)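 Balb/c 3T3 cells were grown to confluence in Eagle's MEM with 10% fetal calf serum. They were synchronized in serum-free medium containing 10% spent medium, then stimulated with fresh medium plus 10% FCS, with or without oligonucleotide at a final 5 or 50 μM. At set intervals, duplicate cultures were pulsed 1 h with [3H]thymidine (40 Ci/mmol) and TCA-insoluble cpm counted. % inhibition = 100[1 − treated/control], using cpm summed over the control peak DNA-synthesis period (e.g. 15–16, 17–18, 19–20 h).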

Nucleic Acid [2] = experiment: Percent inhibition of DNA synthesis ([Me-3H] thymidine incorporation) at 5 uM concentration; outline: as §1
[3] = Percent inhibition of protein synthesis ([35S]methionine incorporation) at 50 uM concentration
Outline: (§2)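 Confluent Balb/c 3T3 cells were synchronized in methionine-free, serum-free medium containing 10% spent medium. They were then stimulated with fresh methionine-free medium plus 10% fetal calf serum, with or without oligonucleotide at a final 5 or 50 μM. At set intervals, duplicate cultures were pulse-labeled 1 h with [35S]methionine (147 mCi/mmol) and TCA-insoluble cpm measured. % inhibition = 100[1 − treated cpm/untreated cpm].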

[4] = Percent inhibition of protein synthesis ([35S]methionine incorporation) at 5 uM concentration; outline: as §2

Nc1ncnc2c1ncn2[C@@H]1O[C@H](COP(=O)(O)O[C@@H]2[C@H](O)[C@@H](COP(=O)(O)O[C@@H]3[C@H](O)[C@@H](CO)O[C@H]3n3cnc4c(N)ncnc43)O[C@H]2n2cnc3c(N)ncnc32)[C@@H](O)[C@H]1O
inhibition (Nucleic Acid [1]): 48%
inhibition (Nucleic Acid [2]): 14%
inhibition [3]: 14%
inhibition [4]: 0%

Nc1ncnc2c1ncn2[C@@H]1O[C@H](COP(=O)(O)O[C@@H]2[C@H](O)[C@@H](COP(=O)(O)O[C@@H]3[C@H](O)[C@@H](COP(=O)(O)O)O[C@H]3n3cnc4c(N)ncnc43)O[C@H]2n2cnc3c(N)ncnc32)[C@@H](O)[C@H]1O
inhibition (Nucleic Acid [1]): 54%
inhibition (Nucleic Acid [2]): 15%
inhibition [3]: 33%
inhibition [4]: 0%

Nc1ncnc2c1ncn2[C@@H]1O[C@H](COP(=O)(O)O[C@@H]2[C@H](O)[C@@H](COP(=O)(O)O[C@@H]3[C@H](O)[C@@H](COP(=O)(O)OP(=O)(O)OP(=O)(O)O)O[C@H]3n3cnc4c(N)ncnc43)O[C@H]2n2cnc3c(N)ncnc32)[C@@H](O)[C@H]1O
inhibition (Nucleic Acid [1]): 27%
inhibition (Nucleic Acid [2]): 11%
inhibition [3]: 21%
inhibition [4]: 11%
